From PMC4488387 (Nature methods, 2015)

Assays:
Nluc-A1 receptor [1] = target: T1, Nluc-A1 receptor (Homo sapiens, UniProt P30542); experiment: NanoBRET saturation binding, HEK293 cells stably expressing Nluc-A1; conditions: Nluc-A1, concentrations up to 500 nM, non-specific 1 μM DPCPX
T1 sequence (P30542 2-326 limits assumed): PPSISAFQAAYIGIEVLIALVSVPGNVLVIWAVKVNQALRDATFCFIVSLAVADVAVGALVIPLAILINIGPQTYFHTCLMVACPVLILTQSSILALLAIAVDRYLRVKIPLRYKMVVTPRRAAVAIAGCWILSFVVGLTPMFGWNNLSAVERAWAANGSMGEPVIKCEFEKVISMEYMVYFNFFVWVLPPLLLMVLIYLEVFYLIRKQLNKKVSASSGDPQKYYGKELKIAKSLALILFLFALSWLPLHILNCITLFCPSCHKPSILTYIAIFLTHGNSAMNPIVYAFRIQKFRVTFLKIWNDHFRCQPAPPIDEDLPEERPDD

Nluc-A1 receptor [2] = target: T1, Nluc-A1 receptor; experiment: NanoBRET association kinetics of CA200645 binding; conditions: read-out: KD from kinetics (koff/kon); Nluc-A1, room temperature, 60 min, n=3
Outline: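 Stable single-cell-cloned HEK293 Nluc-A1 cells were seeded 24 h ahead. Medium was replaced with HBSS containing 10 uM furimazine and equilibrated 15 min in the reader. The fluorescent ligand was then added at several concentrations, and each well was read once per min for 60 min.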

| Compound | saturable specific BRET signal (Nluc-A1 receptor [1]) | Kd (Nluc-A1 receptor [2]) |
| --- | --- | --- |
| COc1ccc(-n2nc3c(NC(=O)CCC(=O)NCCOCCOCCNC(=O)CCCCCNC(=O)COc4ccc(/C=C/C5=[N+]6C(=Cc7ccc(-c8cccs8)n7[B-]6(F)F)C=C5)cc4)nc4ccccc4n3c2=O)cc1 [AV039] | did not detect a saturable specific BRET signal |  |
| CA200645 |  | 20.4 ± 6.9 nM |
